Active and inactive are the calls of the source.

Data set [1] relates to Mus musculus. Description: Antinociceptive activity in Swiss mouse assessed as inhibition of formaldehyde-induced nociceptive response in right hind paw at 100 mg/kg, po administered 1 hr followed by formaldehyde challenge measured over 5 mins. The class given is functional, organism-based. Also on record: dose 100 mg/kg. In outline:
(§1)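 Female Swiss mice received vehicle (0.5% CMC, 4 ml/kg) or compound p.o. at 50–150 mg/kg, or at 3–30 mg/kg, 1 h before 20 µL of 0.92% formaldehyde s.c. into the dorsal right hindpaw. Paw-licking time was scored at 0–5 min (first phase) and 15–30 min (second phase). n = 9. Data: mean ± S.E.M., one-way ANOVA with Newman–Keuls.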

Data set [2] relates to Plasma. Briefly: Drug metabolism in Swiss mouse plasma assessed as nitrite level at 100 mg/kg, po measured after 0.25 to 3 hrs by Griess assay. Further details: dose 100 mg/kg, route oral. The class given is ADME, organism-based. Conditions: in vivo. A digest of the protocol: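 Female Swiss mice fasted 12 h received vehicle (0.5% CMC, 4 ml/kg) or compound at 100 mg/kg p.o. After ketamine/xylazine anesthesia at 15 min, 1 h and 3 h, blood was taken from the abdominal artery to avoid hemolysis. Heparinized plasma, stored at −70 °C, was mixed 1:1 with Griess reagent for 10 min at room temperature. A540 read against blank plasma; n = 7.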

The nature of data set [3]: Half life in Swiss mouse at 100 mg/kg, po by LC-MS/MS analysis. Conditions: in vivo. Also on record: dose 100 mg/kg, route oral. The class given is ADME, organism-based. A digest of the protocol:
(§2)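 Female Swiss mice (25–30 g), fasted 12 h, given 100 mg/kg p.o. as a suspension in 0.5% CMC (4 mL/kg). Heparinized blood was centrifuged and plasma stored at −70 °C. Plasma was run by LC–MS/MS on a C18 column with methanol/2 mM ammonium acetate + 0.03% formic acid (33:67). Values are mean ± S.E.M.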

Data set [4] can be described thus: Cmax in Swiss mouse at 100 mg/kg, po by LC-MS/MS analysis. It is filed as ADME, organism-based. The conditions noted are these: in vivo. Further details: dose 100 mg/kg, route oral. A digest of the protocol: as §2
Data set [5] has as its system Mus musculus. Briefly: Antinociceptive activity in Swiss mouse assessed as inhibition of formaldehyde-induced nociceptive response in right hind paw at 50 to 150 mg/kg, po administered 5 mins followed by formaldehyde challenge measured over 5 mins. The class given is functional, organism-based. A digest of the protocol: (§3)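 Female Swiss mice received compound p.o. (50, 100 or 150 mg/kg in 0.5% CMC) 5 min before s.c. injection of 0.92% formaldehyde (20 µL) into the right hindpaw. Licking time was recorded at 0–5 min and 15–30 min; n = 9. ANOVA with Newman–Keuls.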

A short description of data set [6]: AUC (0 to t) in Swiss mouse at 100 mg/kg, po by LC-MS/MS analysis. It is filed as ADME, organism-based. Further details: dose 100 mg/kg, route oral. Conditions: plasma. In outline: as §2
The test system of data set [7] is Mus musculus. Briefly: Antinociceptive activity in Swiss mouse assessed as inhibition of formaldehyde-induced nociceptive response in right hind paw at 100 mg/kg, po administered 1 hr followed by formaldehyde challenge measured for 15 to 30 mins. The class given is functional, organism-based. Also on record: dose 100 mg/kg. A digest of the protocol: as §1
Data set [8] deals with Mus musculus. Briefly: Antinociceptive activity in Swiss mouse assessed as inhibition of formaldehyde-induced nociceptive response in right hind paw at 150 mg/kg, po administered 1 hr followed by formaldehyde challenge measured over 5 mins. It is filed as functional, organism-based. Also on record: dose 150 mg/kg. In outline:
as §1

Data set [9] is described as follows: AUC (0 to infinity) in Swiss mouse at 100 mg/kg, po by LC-MS/MS analysis. Further details: time infinity, dose 100 mg/kg, route oral. The class given is ADME, organism-based. The conditions noted are these: plasma. In outline:
as §2

The subject of data set [10] is Mus musculus. Briefly: Antinociceptive activity in Swiss mouse assessed as inhibition of formaldehyde-induced nociceptive response in right hind paw at 50 to 150 mg/kg, po administered 5 mins followed by formaldehyde challenge measured for 15 to 30 mins. The class given is functional, organism-based. A digest of the protocol:
as §3

Data set [11] can be described thus: Tmax in Swiss mouse at 100 mg/kg, po by LC-MS/MS analysis. It is filed as ADME, organism-based. Further details: dose 100 mg/kg, route oral. The conditions noted are these: in vivo. In outline: as §2
For data set [12], the system named is Plasma. Briefly: Drug metabolism in Swiss mouse plasma assessed as formation of nicotinamide at 100 mg/kg, po after 10 hrs by LC-MS/MS analysis. Conditions: in vivo. Also on record: dose 100 mg/kg, route oral. It is filed as ADME, organism-based. In outline:
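Female Swiss mice fasted 12 h received 100 mg/kg p.o. in 0.5% CMC. Six mice per time point were sampled by decapitation from 5 min to 10 h, plus six untreated controls. Heparinized plasma stored at −70 °C. Nicotinamide measured by LC–MS/MS (C18, methanol/ammonium acetate–formic acid mobile phase).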

In data set [13] the test system is Mus musculus. Description: Antinociceptive activity in Swiss mouse assessed as inhibition of formaldehyde-induced nociceptive response in right hind paw at 150 mg/kg, po administered 1 hr followed by formaldehyde challenge measured 15 to 30 mins. It is filed as functional, organism-based. Also on record: dose 150 mg/kg. A digest of the protocol:
as §1

Data set [14] relates to Mus musculus. Briefly: Toxicity in Swiss mouse assessed as time spent on rotating rod at 150 mg/kg, po administered 1 hr prior to testing (reference value: 120 secs). The class given is organism-based. Further details: dose 150 mg/kg, route oral. Conditions: in vivo. A digest of the protocol:
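Female Swiss mice were trained on a rota-rod (14 rpm) over 3 days, with a 2 min cut-off. After baseline timing, they were dosed p.o. with vehicle (0.5% CMC, 4 ml/kg), compound at 150 mg/kg, or phenobarbital 40 mg/kg as positive control, and retested 1 h later. n = 9.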

The subject of data set [15] is Mus musculus. Description: Toxicity in Swiss mouse assessed as time spent on rotating rod at 40 mg/kg, po administered 1 hr prior to testing (reference value: 119 +/- 1 secs). The class given is organism-based. Further details: dose 40 mg/kg, route oral. The conditions noted are these: in vivo.
The subject of data set [16] is Mus musculus. Description: Antinociceptive activity in Swiss mouse assessed as inhibition of formaldehyde-induced nociceptive response in right hind paw at 100 to 150 mg/kg, po administered 1 hr followed by formaldehyde challenge measured 15 to 30 mins. The class given is functional, organism-based. A digest of the protocol: as §1
For data set [17], the system named is Mus musculus. Description: Antinociceptive activity in po dosed Swiss mouse assessed as inhibition of formaldehyde-induced nociceptive response in right hind paw administered 1 hr followed by formaldehyde challenge measured over 5 mins. The class given is functional, organism-based. A digest of the protocol: as §1
Data set [18] deals with Mus musculus. Description: Antinociceptive activity in Swiss mouse assessed as inhibition of formaldehyde-induced nociceptive response in right hind paw at 3 to 30 mg/kg, po administered 1 hr followed by formaldehyde challenge. The class given is functional, organism-based. In outline: as §1

`O=C(NCCO[N+](=O)[O-])c1ccccn1`: the inhibition entry with Mus musculus [1], in the data set on Mus musculus [7], in the data set on Mus musculus [8] and in the data set on Mus musculus [13] was “Active” throughout. Besides, the Drug metabolism result in the data set with Plasma [2] was “metabolite_notdetected”; with Plasma [12], “metabolite_detected”. For the same compound, the half-life in data set [3] was 66 min. Further, the highest level in [4] (Cmax) was 30800 ng/mL. For the same compound, the inhibition entry with Mus musculus [5] and in the data set on Mus musculus [10] was “inactive” each time. In data set [6], this compound showed an AUC(0-t) of 10.1 µg·h/mL. The AUC(0-inf) in data set [9] stood at 10.1 µg·h/mL. In data set [11], the Tmax amounted to 6.6 min. For the same compound, the Time in the data set with Mus musculus [14] is on record as 120 s.

As for `O=C(NCCO)c1ccccn1`, the inhibition result in the data set with Mus musculus [5] and in the data set on Mus musculus [10] was “inactive” throughout.

Take `CCC1(c2ccccc2)C(=O)NC(=O)NC1=O` [PHENOBARBITAL]: the Time in the data set with Mus musculus [15] is reported as 26 s.

Regarding `O=C(NCCO)c1cccnc1`, the inhibition result in the data set on Mus musculus [5] and in the data set on Mus musculus [10] was “inactive” throughout.

`O=C(NCCO[N+](=O)[O-])c1ccncc1`: the inhibition result with Mus musculus [1], with Mus musculus [7] and in the data set with Mus musculus [16] was “Active” in each case. Further, the Drug metabolism result in the data set with Plasma [2] and in the data set with Plasma [12] was “metabolite_detected” throughout. This compound showed a half-life in data set [3] of 45.6 min. Further, in [4], the highest level (Cmax) was 49400 ng/mL. This compound returned an AUC(0-t) in data set [6] of 160 µg·h/mL. Further, in data set [9], the AUC(0-inf) amounted to 160 µg·h/mL. Also, in [11], the Tmax came out at 52.8 min. Further, in the data set on Mus musculus [14], the Time stood at 120 s.

Consider `O=C(NCCO[N+](=O)[O-])c1cccnc1` [NICORANDIL], for which the inhibition result in the data set with Mus musculus [1], with Mus musculus [7] and in the data set on Mus musculus [16] was “Active” each time. For the same compound, the Drug metabolism result with Plasma [2] and in the data set with Plasma [12] was “metabolite_detected” in each case. In [3], the half-life is 90 min. The Cmax in data set [4] worked out at 42600 ng/mL. Besides, in the data set on Mus musculus [17], the inhibition entry was “Dose-dependent effect”. The same compound showed an AUC(0-t) in [6] of 121 µg·h/mL. In the data set with Mus musculus [18], the inhibition entry was “inactive”. For the same compound, the AUC(0-inf) in data set [9] was found to be 123 µg·h/mL. Further, the Tmax in [11] worked out at 40.2 min. Besides, the Time in the data set with Mus musculus [14] was determined as 120 s.

With `O=C(NCCO)c1ccncc1`, the inhibition entry in the data set on Mus musculus [5] and in the data set with Mus musculus [10] was “inactive” each time.

As a reminder, the half-life is how long it takes for the measured level to halve. Low readings indicate rapid decline, high ones slow decline. By Cmax is commonly meant the maximum level reached in the sampled fluid or tissue. In general, AUC(0-t) refers to exposure summed from dosing to a finite time, without extrapolation to infinity. In general, AUC(0-inf) refers to total exposure, with the tail of the curve extrapolated. Read a low AUC(0-inf) as low exposure. The term Tmax denotes the time from dosing to the highest level.

For the origin of these results see ChEMBL document CHEMBL3259755, “Synthesis, antinociceptive activity and pharmacokinetic profiles of nicorandil and its isomers” (Bioorg Med Chem, 2014).
